Converted amounts (≈) assume the structure as drawn.
Key:
[1] = target: T1, Orexin/Hypocretin receptor type 1 (Homo sapiens, UniProt O43613); assay: Binding affinity to human OX1R by radioligand displacement binding assay
T1 sequence (O43613 whole entry): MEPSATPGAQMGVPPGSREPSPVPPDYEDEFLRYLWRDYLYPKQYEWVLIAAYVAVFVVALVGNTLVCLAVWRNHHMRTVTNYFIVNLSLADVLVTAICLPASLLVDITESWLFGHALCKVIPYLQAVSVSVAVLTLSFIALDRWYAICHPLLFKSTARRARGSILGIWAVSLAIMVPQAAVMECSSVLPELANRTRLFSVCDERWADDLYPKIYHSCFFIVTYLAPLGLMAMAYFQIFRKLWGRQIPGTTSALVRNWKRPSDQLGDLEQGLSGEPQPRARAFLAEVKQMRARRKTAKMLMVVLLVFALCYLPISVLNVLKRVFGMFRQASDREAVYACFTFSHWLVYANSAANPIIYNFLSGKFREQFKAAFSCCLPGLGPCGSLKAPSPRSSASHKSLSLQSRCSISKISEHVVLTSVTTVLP
Outline: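 Ki values come from single experiments run in triplicate.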

Orexin receptor type 2 = target: T2, Orexin receptor type 2 (Homo sapiens, UniProt O43614); assay: Binding affinity to human OX2R by radioligand displacement binding assay
T2 sequence (O43614 whole entry): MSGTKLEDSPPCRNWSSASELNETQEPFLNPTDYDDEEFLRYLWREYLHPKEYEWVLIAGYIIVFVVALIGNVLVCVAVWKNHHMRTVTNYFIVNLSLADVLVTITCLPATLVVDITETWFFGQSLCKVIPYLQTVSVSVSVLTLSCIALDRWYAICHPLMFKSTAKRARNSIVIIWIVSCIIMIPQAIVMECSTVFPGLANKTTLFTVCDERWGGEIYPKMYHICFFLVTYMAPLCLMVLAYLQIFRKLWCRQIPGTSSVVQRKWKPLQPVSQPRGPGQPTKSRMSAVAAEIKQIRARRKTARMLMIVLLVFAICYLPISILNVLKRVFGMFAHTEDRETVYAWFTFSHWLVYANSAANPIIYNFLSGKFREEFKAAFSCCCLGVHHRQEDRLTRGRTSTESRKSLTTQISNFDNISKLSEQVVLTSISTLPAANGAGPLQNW

CYP3A = CYP3A (Homo sapiens, UniProt P08684+P20815+P24462+Q9HB55); assay: Time dependent inhibition of CYP3A in human liver microsomes assessed as enzyme activity using midazolam as substrate at 10 uM incubated for 30 mins prior to substrate addition for 10 mins by LC-MS/MS analysis; assay type: ADME; parameters: scale not given: the % may be the effect or the level left; settings: probe midazolam, read-out: Activity
Outline: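 Test compound at 10 μM preincubated 30 min at 37 °C with human liver microsomes (0.2 mg/mL), with or without an NADPH-generating system. Mixture then diluted 10-fold into a marker-substrate cocktail plus NADPH system and incubated 10 min at 37 °C. Midazolam served as the CYP3A probe. Metabolites measured by LC−MS/MS. Result is the residual activity with NADPH relative to without, as % of control.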

[2] = Activity at P-gp (unknown origin) assessed as corrected flux ratio; assay type: ADME; settings: human
Outline: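 Reported as corrected flux ratio, i.e. the MDR1 flux ratio divided by the PK1 flux ratio.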

[3] = Aqueous solubility of the compound in Dulbecco's phosphate buffered saline at pH 7.4 by DMSO solution precipitation method; assay type: physicochemical
Outline: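 Solubility in Dulbecco's PBS at pH 7.4, measured at room temperature by precipitation from a DMSO solution.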

Mus musculus = assay: Sleep promoting activity in C57BL/6NCrlCrlj mouse assessed as reduction in wakefulness time at 30 mg/kg, po administered immediately prior to beginning of dark cycle measured during first 3 hrs after drug administration by electroencephalogram/electromyogram analysis (reference value: 116.7 min); assay type: functional
Outline: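 Male C57BL/6NCrlCrlj mice implanted with EEG/EMG electrodes were dosed orally in 10% Cremophor EL, 5% DMSO in saline just before lights-off (ZT12) and recorded from ZT12 to ZT20. Group sizes were n=6 dosed and n=7 vehicle. Stages were scored by software with blinded visual confirmation; cumulative first-3-h times are mean with SEM. Dunnett's test was run after one-way ANOVA.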

[4] = target: Voltage-gated inwardly rectifying potassium channel KCNH2 (Homo sapiens, UniProt Q12809); assay: Inhibition of human ERG
Chain of Voltage-gated inwardly rectifying potassium channel KCNH2 (Q12809 whole entry): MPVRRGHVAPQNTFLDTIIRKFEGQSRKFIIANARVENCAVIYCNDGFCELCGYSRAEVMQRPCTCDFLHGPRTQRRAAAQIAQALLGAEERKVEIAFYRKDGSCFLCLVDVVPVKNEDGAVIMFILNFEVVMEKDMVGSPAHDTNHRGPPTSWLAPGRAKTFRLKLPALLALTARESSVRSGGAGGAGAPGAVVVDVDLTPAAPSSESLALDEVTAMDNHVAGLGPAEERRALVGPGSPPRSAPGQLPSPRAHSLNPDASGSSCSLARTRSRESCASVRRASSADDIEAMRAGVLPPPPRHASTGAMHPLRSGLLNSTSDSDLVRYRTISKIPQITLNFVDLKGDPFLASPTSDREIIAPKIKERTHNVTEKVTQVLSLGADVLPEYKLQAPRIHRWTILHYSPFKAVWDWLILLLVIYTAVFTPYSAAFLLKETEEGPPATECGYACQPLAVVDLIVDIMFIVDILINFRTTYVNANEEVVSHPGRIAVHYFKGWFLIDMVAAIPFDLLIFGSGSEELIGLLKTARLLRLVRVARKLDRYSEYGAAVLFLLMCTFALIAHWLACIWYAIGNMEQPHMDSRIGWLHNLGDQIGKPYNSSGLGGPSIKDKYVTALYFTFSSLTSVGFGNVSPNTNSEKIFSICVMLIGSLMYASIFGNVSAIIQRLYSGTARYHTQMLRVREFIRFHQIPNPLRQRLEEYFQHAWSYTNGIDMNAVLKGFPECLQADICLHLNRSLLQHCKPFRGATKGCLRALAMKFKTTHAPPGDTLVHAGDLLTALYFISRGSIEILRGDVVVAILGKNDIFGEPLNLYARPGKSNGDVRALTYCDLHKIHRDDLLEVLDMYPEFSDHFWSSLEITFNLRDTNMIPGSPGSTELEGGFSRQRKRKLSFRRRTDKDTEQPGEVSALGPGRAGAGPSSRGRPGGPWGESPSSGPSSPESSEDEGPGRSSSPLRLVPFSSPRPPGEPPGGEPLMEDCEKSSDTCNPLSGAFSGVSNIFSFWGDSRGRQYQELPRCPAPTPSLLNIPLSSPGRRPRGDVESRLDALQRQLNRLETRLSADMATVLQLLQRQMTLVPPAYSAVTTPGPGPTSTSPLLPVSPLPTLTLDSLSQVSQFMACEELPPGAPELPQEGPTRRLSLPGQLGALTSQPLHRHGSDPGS

| SMILES | Ki [1] [nM] | Ki (Orexin receptor type 2) [nM] | activity at 10 min, 10 µM (CYP3A) [%] | Ratio [2] | solubility kinetic [3] [µM] | Time (Mus musculus) [min] | IC50 [4] [nM] |
| --- | --- | --- | --- | --- | --- | --- | --- |
| CCn1cc(OC[C@]2(c3ccccc3)C[C@@H]2C(=O)Nc2ccc(C#N)cn2)c(C)n1 | > 2000 | > 2000 |  |  |  |  |  |
| CCn1cc(OC[C@@]2(c3ccccc3)C[C@H]2C(=O)Nc2ccc(C#N)cn2)c(C)n1 | 171 | 8 | 93 | 0.9 | 64 (≈ 25.7 µg/mL) |  |  |
| Cc1ncc(OC[C@@]2(c3ccccc3)C[C@H]2C(=O)Nc2ccc(C#N)cn2)c(C)n1 | 2490 | 49 | 96 | 2.7 | 80 (≈ 32 µg/mL) |  |  |
| CCc1nc(C)ncc1OC[C@@]1(c2ccccc2)C[C@H]1C(=O)Nc1ccc(C#N)cn1 | 121 | 7 | 91 | 2.1 | 44 (≈ 18.2 µg/mL) |  |  |
| Cc1cnc(OC[C@@]2(c3ccccc3)C[C@H]2C(=O)Nc2ccc(C#N)cn2)c(C)n1 | 73 | 21 | 97 | 1.3 | 47 (≈ 18.8 µg/mL) |  |  |
| COCc1nc(C)ncc1OC[C@@]1(c2ccccc2)C[C@H]1C(=O)Nc1ccc(C#N)cn1 | 43 | 9 | 92 | 4 | 93 (≈ 39.9 µg/mL) |  |  |
| Cc1ncc(OC[C@@]2(c3ccccc3)C[C@H]2C(=O)Nc2ccccn2)c(C)n1 | 1020 | 80 | 99 | 1.9 |  |  |  |
| Cc1ncc(OC[C@@]2(c3ccccc3)C[C@H]2C(=O)Nc2cccnc2)c(C)n1 | 391 | 50 | 104 | 4.4 |  |  |  |
| Cc1ncc(OC[C@@]2(c3ccccc3)C[C@H]2C(=O)Nc2ccncc2)c(C)n1 | 1580 | 163 | 110 | 6 |  |  |  |
| Cc1ncc(OC[C@@]2(c3ccccc3)C[C@H]2C(=O)Nc2ccc(F)cn2)c(C)n1 | 137 | 7 | 87 | 1.7 | 92 (≈ 36.1 µg/mL) | 72.3 | 7700 |
| Cc1ncc(OC[C@@]2(c3ccccc3)C[C@H]2C(=O)Nc2cccc(F)n2)c(C)n1 | 138 | 56 | 94 | 1.4 |  |  |  |
| Cc1ncc(OC[C@@]2(c3ccccc3)C[C@H]2C(=O)Nc2ccc(Cl)cn2)c(C)n1 | 39 | 2 | 88 | 1.3 |  | 68.2 |  |
| Cc1ccc(NC(=O)[C@@H]2C[C@@]2(COc2cnc(C)nc2C)c2ccccc2)nc1 | 124 | 34 | 22 | 1.3 |  |  |  |
| Cc1ccnc(NC(=O)[C@@H]2C[C@@]2(COc2cnc(C)nc2C)c2ccccc2)c1 | 224 | 29 | 90 | 1.5 |  |  |  |
| Cc1ncc(OC[C@@]2(c3ccccc3)C[C@H]2C(=O)Nc2cc(C)c(F)cn2)c(C)n1 | 6 | 4 | 89 |  | 51 (≈ 20.7 µg/mL) | 67.1 |  |
| COc1cc(NC(=O)[C@@H]2C[C@@]2(COc2cnc(C)nc2C)c2ccccc2)ncc1F | 3 | 6 | 86 | 1.6 |  |  |  |
| Cc1ncc(OC[C@@]2(c3ccccc3F)C[C@H]2C(=O)Nc2ccc(F)cn2)c(C)n1 | 81 | 17 | 77 | 1.4 |  |  | 5900 |
| Cc1ncc(OC[C@@]2(c3ccc(F)cc3)C[C@H]2C(=O)Nc2ccc(F)cn2)c(C)n1 | 39 | 8 | 85 | 1.3 |  |  | 2200 |
| Cc1ncc(OC[C@@]2(c3cc(F)cc(F)c3)C[C@H]2C(=O)Nc2ccc(F)cn2)c(C)n1 | 7 | 3 | 62 | 1.5 |  |  | 4800 |
| Cc1ncc(OC[C@@]2(c3ccc(F)c(F)c3)C[C@H]2C(=O)Nc2ccc(F)cn2)c(C)n1 | 14 | 4 | 75 |  |  |  |  |
| Cc1ncc(OC[C@@]2(c3cccc(F)c3)C[C@H]2C(=O)Nc2cc(C)c(F)cn2)c(C)n1 | 2 | 4 | 83 | 1.4 | 46 (≈ 19.5 µg/mL) |  | > 10000 |
| Cc1ccc(OCC2(c3ccccc3)CC2C(=O)Nc2ccc(C#N)cn2)c(C)n1 (racemic) | 938 | 222 | 34 |  | 22 (≈ 8.77 µg/mL) |  |  |
| Cc1cc(OCC2(c3ccccc3)CC2C(=O)Nc2ccc(C#N)cn2)cc(C)n1 (racemic) | > 2000 | > 2000 | 94 |  |  |  |  |
| Cc1nn(C)cc1OCC1(c2ccccc2)CC1C(=O)Nc1ccc(C#N)cn1 (racemic) | > 2000 | 204 | 85 |  | 85 (≈ 32.9 µg/mL) |  |  |
| CCn1cc(OCC2(c3ccccc3)CC2C(=O)Nc2ccc(C#N)cn2)c(C)n1 (racemic) | 391 | 10 | 84 | 1.5 | 78 (≈ 31.3 µg/mL) |  |  |

Source: ChEMBL document CHEMBL3585325, “Discovery of (1R,2S)-2-{[(2,4-Dimethylpyrimidin-5-yl)oxy]methyl}-2-(3-fluorophenyl)-N-(5-fluoropyridin-2-yl)cyclopropanecarboxamide (E2006): A Potent and Efficacious Oral Orexin Receptor Antagonist” (J Med Chem, 2015)
